Assay results from ChEMBL document CHEMBL3784960, “New 4-Functionalized Glutamate Analogues Are Selective Agonists at Metabotropic Glutamate Receptor Subtype 2 or Selective Agonists at Metabotropic Glutamate Receptor Group III” (J Med Chem, 2016).
The source made the active and inactive calls. The rule behind the calls is not given here.

How the values were obtained:
[1] = target: T1, Metabotropic glutamate receptor 3 (Rattus norvegicus, UniProt P31422); assay: Agonist activity at rat mGlu3 receptor by FRET based mGlu sensor assay
T1 sequence (P31422 whole entry): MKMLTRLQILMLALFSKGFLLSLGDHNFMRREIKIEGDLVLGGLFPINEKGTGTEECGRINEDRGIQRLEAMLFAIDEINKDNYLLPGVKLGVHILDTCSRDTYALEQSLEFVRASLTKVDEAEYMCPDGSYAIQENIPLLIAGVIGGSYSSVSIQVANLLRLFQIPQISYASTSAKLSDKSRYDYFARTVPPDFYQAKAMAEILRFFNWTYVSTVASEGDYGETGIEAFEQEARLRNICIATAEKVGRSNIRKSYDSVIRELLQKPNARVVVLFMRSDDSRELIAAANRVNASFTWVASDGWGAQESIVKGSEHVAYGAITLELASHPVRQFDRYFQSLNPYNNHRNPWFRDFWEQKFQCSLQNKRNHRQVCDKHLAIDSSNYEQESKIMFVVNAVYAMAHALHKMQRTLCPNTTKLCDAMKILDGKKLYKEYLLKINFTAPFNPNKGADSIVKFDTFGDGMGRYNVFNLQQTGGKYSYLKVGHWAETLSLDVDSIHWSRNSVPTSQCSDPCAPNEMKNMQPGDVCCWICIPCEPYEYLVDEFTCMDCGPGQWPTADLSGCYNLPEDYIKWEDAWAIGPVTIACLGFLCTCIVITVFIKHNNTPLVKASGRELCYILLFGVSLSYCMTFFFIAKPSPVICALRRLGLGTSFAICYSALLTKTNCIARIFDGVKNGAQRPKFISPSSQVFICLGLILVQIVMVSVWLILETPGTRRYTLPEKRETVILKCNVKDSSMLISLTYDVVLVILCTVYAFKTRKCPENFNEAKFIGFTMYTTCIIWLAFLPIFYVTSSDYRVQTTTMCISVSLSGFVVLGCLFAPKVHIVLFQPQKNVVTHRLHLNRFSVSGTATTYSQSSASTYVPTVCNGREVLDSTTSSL
Summary of the method: (§1)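 Receptor carried an N-terminal SNAP-tag and was transfected into HEK293 cells. At 24 h, surface receptors were labelled for 1 h with 100 nM SNAP-Lumi4-Tb (donor) and 60 nM SNAP Green (acceptor), washed three times, then drug was added. Time-resolved FRET was recorded at 520 nm, at least in duplicate. EC50 ± SEM came from n = 4−6 experiments.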

[2] = target: T2, Metabotropic glutamate receptor 5 (Rattus norvegicus, UniProt P31424); assay: Agonist activity at rat mGlu5 receptor expressed in HEK293 cells assessed as IP1 accumulation by IP-One functional assay; format: cell-based
[3] = Displacement of [3H]AMPA from rat synaptosome AMPA receptor after 30 mins by microplate scintillation counter analysis
[4] = target: T3, Excitatory amino acid transporter 1 (Homo sapiens, UniProt P43003); assay: Inhibition of human EAAT1 assessed as [3H]Asp uptake
T3 sequence (P43003 whole entry): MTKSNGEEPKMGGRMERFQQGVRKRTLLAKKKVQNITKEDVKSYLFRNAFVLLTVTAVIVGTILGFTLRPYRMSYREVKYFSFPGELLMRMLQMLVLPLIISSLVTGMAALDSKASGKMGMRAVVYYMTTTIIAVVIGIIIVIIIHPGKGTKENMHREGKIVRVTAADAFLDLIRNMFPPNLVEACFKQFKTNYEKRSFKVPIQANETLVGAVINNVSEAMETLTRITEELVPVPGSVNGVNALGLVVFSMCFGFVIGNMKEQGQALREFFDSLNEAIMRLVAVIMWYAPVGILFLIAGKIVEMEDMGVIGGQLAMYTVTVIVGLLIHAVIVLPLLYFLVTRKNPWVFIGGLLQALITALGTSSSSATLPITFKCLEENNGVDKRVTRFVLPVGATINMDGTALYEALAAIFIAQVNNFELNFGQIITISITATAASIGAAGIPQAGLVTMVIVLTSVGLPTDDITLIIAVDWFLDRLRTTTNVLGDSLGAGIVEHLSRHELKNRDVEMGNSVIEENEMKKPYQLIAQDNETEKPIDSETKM

[5] = target: T4, Metabotropic glutamate receptor 2 (Rattus norvegicus, UniProt P31421); assay: Agonist activity at rat mGlu2 receptor expressed in HEK293 cells assessed as IP1 accumulation by IP-One functional assay; format: cell-based
T4 sequence (P31421 whole entry): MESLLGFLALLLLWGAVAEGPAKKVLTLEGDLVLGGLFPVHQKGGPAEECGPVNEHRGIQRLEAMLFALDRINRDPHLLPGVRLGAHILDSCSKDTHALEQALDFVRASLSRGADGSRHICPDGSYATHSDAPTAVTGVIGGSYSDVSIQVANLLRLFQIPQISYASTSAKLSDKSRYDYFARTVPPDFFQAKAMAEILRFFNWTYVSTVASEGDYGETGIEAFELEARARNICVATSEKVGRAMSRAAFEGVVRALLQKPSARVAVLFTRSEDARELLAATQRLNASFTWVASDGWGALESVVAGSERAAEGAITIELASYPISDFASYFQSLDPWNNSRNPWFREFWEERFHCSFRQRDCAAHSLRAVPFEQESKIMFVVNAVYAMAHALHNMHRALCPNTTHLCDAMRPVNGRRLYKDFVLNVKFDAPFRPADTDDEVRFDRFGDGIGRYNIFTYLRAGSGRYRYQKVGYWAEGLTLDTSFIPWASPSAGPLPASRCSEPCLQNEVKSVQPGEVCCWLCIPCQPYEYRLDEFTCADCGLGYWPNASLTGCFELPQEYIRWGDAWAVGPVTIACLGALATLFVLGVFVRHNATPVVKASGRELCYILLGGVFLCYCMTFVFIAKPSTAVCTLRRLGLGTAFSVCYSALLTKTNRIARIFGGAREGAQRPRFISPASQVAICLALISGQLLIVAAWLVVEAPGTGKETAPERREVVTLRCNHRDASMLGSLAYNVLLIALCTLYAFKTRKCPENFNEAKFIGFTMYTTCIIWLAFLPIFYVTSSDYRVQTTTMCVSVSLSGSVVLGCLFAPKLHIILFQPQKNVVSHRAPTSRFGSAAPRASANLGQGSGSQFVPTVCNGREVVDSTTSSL
Summary of the method: (§2)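 HEK293 cells were transiently electroporated with the rat receptor plus a chimeric Gi/Gq protein for PLC coupling and EAAC1. Medium was replaced by Glutamax at least 2 h before agonist. IP1 accumulation was measured by HTRF 24 h post-transfection, at least in duplicate.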

[6] = target: T4, Metabotropic glutamate receptor 2; assay: Agonist activity at rat mGlu2 receptor by FRET based mGlu sensor assay
Summary of the method: as §1, with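 “duplicate.” for “duplicate. EC50 ± SEM came from n = 4−6 experiments.”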

[7] = target: T5, Metabotropic glutamate receptor 1 (Rattus norvegicus, UniProt P23385); assay: Agonist activity at rat mGlu1 receptor expressed in HEK293 cells assessed as IP1 accumulation by IP-One functional assay; format: cell-based
T5 sequence (P23385 whole entry): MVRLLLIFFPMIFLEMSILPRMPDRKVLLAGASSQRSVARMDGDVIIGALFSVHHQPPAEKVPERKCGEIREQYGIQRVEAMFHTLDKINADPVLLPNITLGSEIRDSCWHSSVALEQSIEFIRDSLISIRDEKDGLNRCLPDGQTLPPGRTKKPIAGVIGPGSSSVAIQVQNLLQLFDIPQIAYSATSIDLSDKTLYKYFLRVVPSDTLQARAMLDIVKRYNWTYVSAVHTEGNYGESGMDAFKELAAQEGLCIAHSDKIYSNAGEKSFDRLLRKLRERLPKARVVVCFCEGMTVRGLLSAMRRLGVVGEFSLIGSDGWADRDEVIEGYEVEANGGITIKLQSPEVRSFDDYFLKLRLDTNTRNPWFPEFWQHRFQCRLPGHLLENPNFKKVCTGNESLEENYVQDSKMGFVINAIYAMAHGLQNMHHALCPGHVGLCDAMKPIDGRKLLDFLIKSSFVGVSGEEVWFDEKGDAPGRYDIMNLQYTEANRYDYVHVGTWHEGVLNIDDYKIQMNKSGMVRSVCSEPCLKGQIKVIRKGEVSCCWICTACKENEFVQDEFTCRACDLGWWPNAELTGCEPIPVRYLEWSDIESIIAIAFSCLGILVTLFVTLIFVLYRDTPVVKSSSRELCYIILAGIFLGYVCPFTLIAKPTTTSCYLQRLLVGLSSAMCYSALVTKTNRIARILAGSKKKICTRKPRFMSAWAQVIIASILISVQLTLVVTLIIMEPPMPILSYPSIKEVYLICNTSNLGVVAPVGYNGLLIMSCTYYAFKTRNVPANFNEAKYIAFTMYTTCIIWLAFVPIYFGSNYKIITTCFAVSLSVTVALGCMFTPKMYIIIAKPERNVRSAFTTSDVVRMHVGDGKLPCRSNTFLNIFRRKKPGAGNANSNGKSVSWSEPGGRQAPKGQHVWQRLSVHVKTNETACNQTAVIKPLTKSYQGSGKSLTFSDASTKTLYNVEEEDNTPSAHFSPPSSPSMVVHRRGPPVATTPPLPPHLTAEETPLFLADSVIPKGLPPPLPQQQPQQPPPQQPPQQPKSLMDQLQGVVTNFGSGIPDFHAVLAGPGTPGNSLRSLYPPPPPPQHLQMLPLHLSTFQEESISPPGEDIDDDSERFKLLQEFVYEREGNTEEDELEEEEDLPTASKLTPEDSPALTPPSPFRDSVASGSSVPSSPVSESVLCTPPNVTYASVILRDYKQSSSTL
Summary of the method: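 Rat group I receptor transiently electroporated into HEK293 with the EAAC1 glutamate transporter; medium switched to Glutamax at least 2 h before stimulation. IP1 was read by HTRF (IP-One kit) 24 h after transfection. Runs were at least in duplicate, with EC50 ± SEM from n = 4−6 experiments.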

[8] = target: Metabotropic glutamate receptor 2 (Homo sapiens) (UniProt Q14416); assay: Agonist activity at mGlu2 receptor (unknown origin) assessed as IP1 accumulation preincubated with 3 uM LY341495 for 20 mins followed by addition of 1 mM of compound by IP-One functional assay
Summary of the method: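 Single-dose test in HEK293 cells cotransfected with rat receptor, chimeric Gi/Gq and EAAC1. Cells were pretreated with 3 μM LY341495 for 20 min at 37 °C, washed twice, then stimulated with 1 mM compound. IP1 was read by HTRF 24 h post-transfection. Comparison was against vehicle by one-way ANOVA with Dunnett's test.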

[9] = target: T3, Excitatory amino acid transporter 1; assay: Substrate activity at human EAAT1 assessed as [3H]Asp uptake measured up to 300 uM
[10] = target: Metabotropic glutamate receptor 8 (Rattus norvegicus, UniProt P70579); assay: Agonist activity at rat mGlu8 receptor expressed in HEK293 cells assessed as IP1 accumulation by IP-One functional assay; format: cell-based
Summary of the method: as §2, with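 “duplicate. EC50 ± SEM came from n = 4−6 experiments.” for “duplicate.”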

[11] = target: Metabotropic glutamate receptor 3 (Rattus norvegicus) (UniProt P31422); assay: Agonist activity at mGlu3 receptor (rat) assessed as IP1 accumulation preincubated with 3 uM LY341495 for 20 mins followed by addition of 1 mM of compound by IP-One functional assay
Chain of Metabotropic glutamate receptor 3 (Rattus norvegicus) (P31422 whole entry, looked up): as the sequence (P31422 whole entry) above

[12] = target: T6, Excitatory amino acid transporter 2 (Homo sapiens, UniProt P43004); assay: Inhibition of human EAAT2 assessed as [3H]Asp uptake
T6 sequence (P43004 whole entry): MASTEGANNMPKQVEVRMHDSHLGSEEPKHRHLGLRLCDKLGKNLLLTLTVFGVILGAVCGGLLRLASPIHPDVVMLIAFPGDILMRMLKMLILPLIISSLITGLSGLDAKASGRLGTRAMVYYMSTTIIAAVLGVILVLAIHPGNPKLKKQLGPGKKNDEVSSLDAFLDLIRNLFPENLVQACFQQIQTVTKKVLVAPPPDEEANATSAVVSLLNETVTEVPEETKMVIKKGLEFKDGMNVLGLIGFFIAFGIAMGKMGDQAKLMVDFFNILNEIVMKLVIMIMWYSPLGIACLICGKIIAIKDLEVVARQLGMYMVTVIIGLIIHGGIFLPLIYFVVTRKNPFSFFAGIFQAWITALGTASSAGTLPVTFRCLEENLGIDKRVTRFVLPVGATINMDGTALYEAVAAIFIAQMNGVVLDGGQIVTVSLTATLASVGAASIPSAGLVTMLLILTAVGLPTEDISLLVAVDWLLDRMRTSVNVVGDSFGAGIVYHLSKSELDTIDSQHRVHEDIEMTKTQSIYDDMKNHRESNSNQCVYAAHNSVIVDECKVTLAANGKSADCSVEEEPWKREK

[13] = target: Metabotropic glutamate receptor 6 (Rattus norvegicus, UniProt P35349); assay: Agonist activity at rat mGlu6 receptor expressed in HEK293 cells assessed as IP1 accumulation by IP-One functional assay; format: cell-based
Summary of the method: as §2, with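 “duplicate. EC50 ± SEM came from n = 4−6 experiments.” for “duplicate.”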

[14] = target: T6, Excitatory amino acid transporter 2; assay: Substrate activity at human EAAT2 assessed as [3H]Asp uptake measured up to 300 uM
[15] = Displacement of [3H]KA from rat synaptosome KA receptor after 60 mins by microplate scintillation counter analysis
Glutamate NMDA receptor = assay: Displacement of [3H]CGP from rat synaptosome NMDA receptor after 60 mins by microplate scintillation counter analysis; format: protein-complex assay
[16] = target: T7, Metabotropic glutamate receptor 4 (Rattus norvegicus, UniProt P31423); assay: Agonist activity at rat mGlu4 receptor expressed in HEK293 cells assessed as IP1 accumulation by IP-One functional assay; format: cell-based
Summary of the method: as §2, with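 “duplicate. EC50 ± SEM came from n = 4−6 experiments.” for “duplicate.”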

[17] = target: T8, Excitatory amino acid transporter 3 (Homo sapiens, UniProt P43005); assay: Inhibition of human EAAT3 assessed as [3H]Asp uptake
T8 sequence (P43005 whole entry): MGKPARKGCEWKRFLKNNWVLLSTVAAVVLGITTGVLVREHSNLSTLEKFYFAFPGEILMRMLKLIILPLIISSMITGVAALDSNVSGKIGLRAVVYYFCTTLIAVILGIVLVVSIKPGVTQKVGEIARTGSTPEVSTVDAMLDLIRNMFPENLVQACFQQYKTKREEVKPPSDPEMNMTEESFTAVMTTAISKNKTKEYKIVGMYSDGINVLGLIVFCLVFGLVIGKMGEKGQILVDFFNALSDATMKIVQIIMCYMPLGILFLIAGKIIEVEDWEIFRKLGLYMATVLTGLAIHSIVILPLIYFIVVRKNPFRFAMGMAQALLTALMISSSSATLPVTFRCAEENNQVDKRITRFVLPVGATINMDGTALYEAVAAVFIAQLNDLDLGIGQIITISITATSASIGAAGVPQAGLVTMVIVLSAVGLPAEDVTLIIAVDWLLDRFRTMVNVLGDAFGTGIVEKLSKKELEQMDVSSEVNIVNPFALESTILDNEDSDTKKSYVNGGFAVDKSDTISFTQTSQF

[18] = target: Metabotropic glutamate receptor 7 (Rattus norvegicus, UniProt P35400); assay: Agonist activity at rat mGlu7 receptor expressed in HEK293 cells assessed as IP1 accumulation by IP-One functional assay; format: cell-based
Chain of Metabotropic glutamate receptor 7 (Rattus norvegicus, UniProt P35400) (P35400 whole entry): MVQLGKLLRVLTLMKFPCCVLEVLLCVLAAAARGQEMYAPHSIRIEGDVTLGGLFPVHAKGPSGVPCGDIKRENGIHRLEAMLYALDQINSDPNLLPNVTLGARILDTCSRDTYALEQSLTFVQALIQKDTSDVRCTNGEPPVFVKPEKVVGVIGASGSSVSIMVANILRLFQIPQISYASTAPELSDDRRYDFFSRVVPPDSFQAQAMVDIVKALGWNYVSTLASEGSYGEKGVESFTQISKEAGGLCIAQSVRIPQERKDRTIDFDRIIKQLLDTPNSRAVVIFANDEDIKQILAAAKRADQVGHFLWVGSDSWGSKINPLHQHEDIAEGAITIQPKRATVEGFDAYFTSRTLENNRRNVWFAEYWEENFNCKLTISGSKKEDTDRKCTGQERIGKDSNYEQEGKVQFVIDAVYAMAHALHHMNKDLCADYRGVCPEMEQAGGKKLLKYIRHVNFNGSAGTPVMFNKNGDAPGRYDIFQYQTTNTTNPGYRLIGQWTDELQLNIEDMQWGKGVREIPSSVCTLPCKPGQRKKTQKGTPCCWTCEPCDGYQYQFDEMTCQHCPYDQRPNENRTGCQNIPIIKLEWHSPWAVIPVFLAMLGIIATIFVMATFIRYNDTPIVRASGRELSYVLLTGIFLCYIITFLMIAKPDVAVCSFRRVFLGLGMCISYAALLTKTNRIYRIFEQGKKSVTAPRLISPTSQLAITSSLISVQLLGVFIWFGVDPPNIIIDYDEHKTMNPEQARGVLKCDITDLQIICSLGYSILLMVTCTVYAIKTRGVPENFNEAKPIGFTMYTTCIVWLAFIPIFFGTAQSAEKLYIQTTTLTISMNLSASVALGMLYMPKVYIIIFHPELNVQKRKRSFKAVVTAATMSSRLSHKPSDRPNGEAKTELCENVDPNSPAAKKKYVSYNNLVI
Summary of the method: as §2, with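 “duplicate. EC50 ± SEM came from n = 4−6 experiments.” for “duplicate.”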

[19] = target: T1, Metabotropic glutamate receptor 3; assay: Agonist activity at rat mGlu3 receptor expressed in HEK293 cells by [35S]GTP-gamma binding assay; format: cell-based
[20] = target: Metabotropic glutamate receptor 7 (Homo sapiens, UniProt Q14831); assay: Agonist activity at human mGlu7 receptor expressed in HEK293 assessed as inhibition of forskolin stimulated cAMP production; format: functional, cell-based
Chain of Metabotropic glutamate receptor 7 (Homo sapiens, UniProt Q14831) (Q14831 whole entry): as the sequence (P35400 whole entry) above, with G5R, V27A, H454N, T488S, S520A, N578D counted along it

[21] = target: T4, Metabotropic glutamate receptor 2; assay: Agonist activity at rat mGlu2 receptor expressed in HEK293 cells by [35S]GTP-gamma binding assay; format: cell-based
[22] = target: T7, Metabotropic glutamate receptor 4; assay: Agonist activity at rat mGlu4 receptor expressed in HEK293 cells assessed as inhibition of forskolin stimulated cAMP production; format: functional, cell-based
[23] = target: T5, Metabotropic glutamate receptor 1; assay: Agonist activity at rat mGlu1 receptor expressed in HEK293 cells by intracellular Ca2+ mobilization assay; format: functional, cell-based
[24] = target: T2, Metabotropic glutamate receptor 5; assay: Agonist activity at rat mGlu5 receptor expressed in HEK293 cells by intracellular Ca2+ mobilization assay; format: functional, cell-based

SMILES	EC50 [1] [µM]	EC50 [2] [µM]	IC50 [3] [µM]	IC50 [4] [µM]	EC50 [5] [µM]	EC50 [6] [µM]	EC50 [7] [µM]	Activity [9]	EC50 [10] [µM]	IC50 [12] [µM]	EC50 [13] [µM]	Activity [14]	IC50 [15] [µM]	EC50 [16] [µM]	EC50 [19] [µM]	EC50 [20] [µM]	EC50 ([21]; read-out: EC50) [µM]	EC50 [22] [µM]	EC50 [23] [µM]	EC50 [24] [µM]	further results
N[C@@H](CCC(=O)O)C(=O)O [GLUTAMIC ACID]	3.4	–	–	–	–	–	–	–	14	–	65.1	–	–	9.49	0.06	1.18	–	–	–	–	–
NCCC[C@H](C[C@H](N)C(=O)O)C(=O)O	–	–	–	–	–	–	–	–	–	–	–	–	–	–	> 1000	> 1000	49	> 1000	> 1000	> 1000	EC50 ([21]; read-out: pEC50 (converted)): 4.9 µM
CNC(=O)CC[C@H](C[C@H](N)C(=O)O)C(=O)O	–	–	–	–	–	–	–	–	–	–	–	–	–	–	–	–	> 1000	> 1000	> 1000	> 1000	–
NCC[C@H](C[C@H](N)C(=O)O)C(=O)O	–	–	–	–	–	–	–	–	–	–	–	–	–	–	> 1000	> 1000	> 1000	> 1000	> 1000	> 1000	–
N[C@@H](C[C@@H](CCC(=O)NO)C(=O)O)C(=O)O	–	–	–	–	–	–	–	–	–	–	–	–	–	–	> 1000	> 1000	> 1000	> 1000	> 1000	> 1000	–
COC(=O)CC[C@H](C[C@H](N)C(=O)O)C(=O)O	–	–	–	–	–	–	–	–	–	–	–	–	–	–	–	–	> 1000	> 1000	> 1000	> 1000	–

Now from value to compound, other results behind:

EC50 [1] [µM]	EC50 [2] [µM]	IC50 [3] [µM]	IC50 [4] [µM]	EC50 [5] [µM]	EC50 [6] [µM]	EC50 [7] [µM]	Activity [9]	EC50 [10] [µM]	IC50 [12] [µM]	EC50 [13] [µM]	Activity [14]	IC50 [15] [µM]	EC50 [16] [µM]	EC50 [19] [µM]	EC50 [20] [µM]	EC50 ([21]; read-out: EC50) [µM]	EC50 [22] [µM]	EC50 [23] [µM]	EC50 [24] [µM]	SMILES	further results
> 1000	> 1000	> 100	> 300	33.7	119	> 1000	inactive	> 1000	> 300	> 1000	inactive	> 100	> 1000	–	–	–	–	–	–	N[C@@H](C[C@]1(C(=O)O)C[C@@H]1C(=O)O)C(=O)O	Activity [8]: Active; Activity [11]: inactive; Ki (Glutamate NMDA receptor): > 100 µM; IC50 [17]: > 300 µM; EC50 [18]: > 1000 µM
> 1000	> 1000	> 100	> 300	> 1000	> 1000	> 1000	inactive	20.8	> 300	17.8	inactive	> 100	2.48	–	–	–	–	–	–	N[C@@H](C[C@@]1(C(=O)O)C[C@@H]1C(=O)O)C(=O)O	Ki (Glutamate NMDA receptor): 15 µM; IC50 [17]: > 300 µM; EC50 [18]: > 1000 µM
> 1000	> 1000	> 100	> 300	145	> 1000	> 1000	inactive	0.68	> 300	0.49	inactive	> 100	0.13	–	–	–	–	–	–	N[C@@H](C[C@]1(C(=O)O)C[C@H]1C(=O)O)C(=O)O	Activity [8]: Active; Activity [11]: inactive; Ki (Glutamate NMDA receptor): 13 µM; IC50 [17]: > 300 µM; EC50 [18]: 120 µM
